For 32 molecules, Activity, IC50 and Ki results are on record in ChEMBL document CHEMBL1144657, “Discovery of heterobicyclic templates for novel metabotropic glutamate receptor subtype 5 antagonists” (Bioorg Med Chem Lett, 2007).

Activity calls are given as the source filed them. No cut-off for these calls is given here.

Metabotropic glutamate receptor 5, sequence (P31424 whole entry): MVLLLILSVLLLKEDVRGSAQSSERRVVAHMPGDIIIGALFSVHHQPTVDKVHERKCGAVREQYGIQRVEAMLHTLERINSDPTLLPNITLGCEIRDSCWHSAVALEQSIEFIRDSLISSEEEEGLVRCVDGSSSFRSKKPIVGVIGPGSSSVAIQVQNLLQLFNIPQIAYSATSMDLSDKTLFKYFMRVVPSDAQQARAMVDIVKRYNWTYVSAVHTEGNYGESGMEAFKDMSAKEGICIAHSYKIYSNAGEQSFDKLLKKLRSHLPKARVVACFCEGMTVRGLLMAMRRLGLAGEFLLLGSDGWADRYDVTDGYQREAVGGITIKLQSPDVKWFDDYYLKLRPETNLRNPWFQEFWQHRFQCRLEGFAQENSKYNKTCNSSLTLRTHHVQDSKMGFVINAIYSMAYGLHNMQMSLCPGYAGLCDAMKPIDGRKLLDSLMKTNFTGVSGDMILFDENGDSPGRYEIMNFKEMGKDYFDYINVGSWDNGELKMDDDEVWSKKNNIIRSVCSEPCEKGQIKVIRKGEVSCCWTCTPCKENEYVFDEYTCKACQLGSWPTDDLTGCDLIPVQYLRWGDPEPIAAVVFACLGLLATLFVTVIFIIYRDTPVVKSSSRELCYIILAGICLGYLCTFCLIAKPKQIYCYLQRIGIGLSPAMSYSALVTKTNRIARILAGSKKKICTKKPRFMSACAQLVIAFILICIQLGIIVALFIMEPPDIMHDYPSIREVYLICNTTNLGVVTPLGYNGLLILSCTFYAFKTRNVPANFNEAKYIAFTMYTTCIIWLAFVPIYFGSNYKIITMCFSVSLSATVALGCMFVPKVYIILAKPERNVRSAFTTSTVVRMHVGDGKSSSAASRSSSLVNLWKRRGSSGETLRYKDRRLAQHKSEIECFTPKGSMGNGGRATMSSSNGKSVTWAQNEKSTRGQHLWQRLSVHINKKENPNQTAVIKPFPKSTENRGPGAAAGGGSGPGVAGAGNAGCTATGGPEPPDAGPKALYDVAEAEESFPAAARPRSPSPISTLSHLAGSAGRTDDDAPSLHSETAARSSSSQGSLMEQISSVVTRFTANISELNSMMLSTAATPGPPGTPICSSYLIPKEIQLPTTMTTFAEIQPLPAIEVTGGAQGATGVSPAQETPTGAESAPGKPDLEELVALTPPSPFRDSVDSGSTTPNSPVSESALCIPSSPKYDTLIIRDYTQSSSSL
Metabotropic glutamate receptor 5 (Rattus norvegicus), sequence (P31424 21-1203 limits assumed): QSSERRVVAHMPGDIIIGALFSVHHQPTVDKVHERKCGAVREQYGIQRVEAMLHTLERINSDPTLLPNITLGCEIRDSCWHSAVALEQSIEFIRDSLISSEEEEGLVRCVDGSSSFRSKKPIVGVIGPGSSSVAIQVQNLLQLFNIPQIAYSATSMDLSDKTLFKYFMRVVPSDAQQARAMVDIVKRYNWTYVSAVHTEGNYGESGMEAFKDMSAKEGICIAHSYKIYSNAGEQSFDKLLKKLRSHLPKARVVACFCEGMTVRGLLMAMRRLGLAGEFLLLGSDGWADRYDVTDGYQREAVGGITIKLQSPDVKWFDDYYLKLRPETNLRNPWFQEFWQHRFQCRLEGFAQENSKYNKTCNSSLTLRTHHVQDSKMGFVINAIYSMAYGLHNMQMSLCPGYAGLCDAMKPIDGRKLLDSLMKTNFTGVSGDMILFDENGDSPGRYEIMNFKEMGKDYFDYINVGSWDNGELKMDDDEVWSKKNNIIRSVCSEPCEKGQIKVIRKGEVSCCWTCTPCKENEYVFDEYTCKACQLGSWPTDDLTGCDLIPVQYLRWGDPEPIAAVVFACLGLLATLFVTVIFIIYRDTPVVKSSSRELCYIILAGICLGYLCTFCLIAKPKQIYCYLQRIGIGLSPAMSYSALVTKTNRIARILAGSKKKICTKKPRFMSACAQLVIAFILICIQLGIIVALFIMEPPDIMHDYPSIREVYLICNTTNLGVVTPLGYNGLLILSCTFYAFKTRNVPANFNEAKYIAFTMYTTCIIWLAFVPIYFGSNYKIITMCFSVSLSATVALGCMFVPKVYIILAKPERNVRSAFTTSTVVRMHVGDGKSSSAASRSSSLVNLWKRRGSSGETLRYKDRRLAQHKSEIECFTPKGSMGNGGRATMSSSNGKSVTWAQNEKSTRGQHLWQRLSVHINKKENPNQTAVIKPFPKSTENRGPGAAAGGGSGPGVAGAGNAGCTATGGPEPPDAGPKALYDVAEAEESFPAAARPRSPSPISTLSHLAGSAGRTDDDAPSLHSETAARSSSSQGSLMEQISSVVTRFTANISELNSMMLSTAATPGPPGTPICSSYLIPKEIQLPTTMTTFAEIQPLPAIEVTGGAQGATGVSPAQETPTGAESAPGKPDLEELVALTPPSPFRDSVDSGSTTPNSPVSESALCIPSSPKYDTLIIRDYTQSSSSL

One experiment has as its target Metabotropic glutamate receptor 5 (Rattus norvegicus) (UniProt P31424). The experiment can be described thus: Displacement of [3H]MPEP from mGluR5 in rat brain membrane at 10 uM. It counts as cell membranes. An outline of the steps: (§1)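 Binding was measured by the NIMH Psychoactive Drug Screening Program in rat brain membranes, with [3H]MPEP as the mGluR5 radioligand. Single-concentration screens are reported as percent inhibition of [3H]MPEP binding at 10 μM, and some compounds were also tested at 100 μM. For selected compounds, IC50 was determined using a previously published protocol.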
As to `Cc1ccc(-c2ccc3ccc(C)nc3c2)nc1`, the Activity came out at 9%.

As to `Cc1ccc2nc(-c3ccccc3)n(CC3CC3)c2n1`, the Activity was less than 1%.

For `Cc1nc2cc(-c3ncccn3)ccc2s1`, the Activity worked out at 29%.

Molecule `Cc1ccc2ccc(-c3ccccn3)cc2n1` displayed an Activity of 28%.

Molecule `Cc1ccc2sc(-c3ccccc3)nc2n1` came in with an Activity of 16%.

In turn, `Cc1ccc2ccc(-c3ccccc3)cc2n1` came in with an Activity of 50%.

`Cc1nc2nc(-c3ccccc3)sc2cc1-c1cccc(C#N)c1` came in with an Activity of 13%.

Take `COc1cc2sc(-c3ccccc3)nc2nc1C`: the Activity is less than 1%.

On to `Cc1ccc2ccc(-c3cccs3)cc2n1`, for which the Activity is less than 1%.

On to `Cc1ccc2ccc(-c3ncc(F)cn3)cc2n1`, for which the Activity was greater than 1%.

Molecule `Cc1ccc2nc(-c3ccccc3)n(C)c2n1` registered an Activity of less than 1%.

Turning to `Cc1nc2nc(-c3ccccc3)sc2cc1Br`, the Activity was 1%.

Molecule `Cc1cccc(-c2ccc3sc(C)nc3c2)n1` came in with an Activity of 17%.

In turn, `COc1ccnc(-c2ccc3sc(C)nc3c2)n1` gave an Activity of 39%.

`Cc1nc2nc(-c3ccccc3)sc2cc1-c1ccc(F)cc1` showed an Activity of 3%.

The molecule `Cc1nc2nc(-c3ccccc3)sc2cc1-c1cccc(Cl)c1` came in with an Activity of 1%.

A further experiment shares this target. Briefly: Displacement of [3H]MPEP from mGluR5 in rat brain membrane at 100 uM. The experiment is classed as cell membranes. In outline:
as §1
For the molecule `Cc1nc2cc(-c3ccccc3)ccc2s1`, the outcome was inactive.

For the molecule `Cc1nc2cc(-c3ccc(F)cc3)ccc2s1`, the outcome was inactive.

The next experiment has as its target Metabotropic glutamate receptor 5 (Rattus norvegicus, UniProt P31424). The experiment can be described thus: Displacement of [3H]MPEP from mGluR5 in rat brain membrane. It counts as cell membranes.
On to `Cc1nc2nc(-c3ccccc3)sc2cc1-c1ccccc1`, for which the 50% inhibitory concentration (IC50) was 33.5 µM.

Consider `Cc1ccc2nc(-c3ccccc3)n(Cc3ccccc3)c2n1`, for which the inhibition constant (Ki) is greater than 10 µM.

`Cc1ccc2c(n1)nc(-c1ccccc1)n2Cc1ccccc1` displayed an inhibition constant Ki greater than 10 µM.

`Cc1ccc2[nH]c(-c3ccccc3)nc2n1`: the Ki was greater than 10 µM.

In the case of `Cc1nc2cc(-c3cccc(C#N)c3)ccc2s1`, the affinity, expressed as Ki, was 2.1 µM.

For `Cc1cc(C)nc(-c2ccc3ccc(C)nc3c2)n1`, the Ki came out at 2.09 µM.

In turn, `Cc1ccc2ccc(-c3cnccn3)cc2n1` yielded a Ki greater than 60 µM.

Molecule `Cc1nc2cc(-c3cccc(Cl)c3)ccc2s1` displayed a half-maximal inhibitory concentration (IC50) of 43.4 µM.

Take `Cc1nc2nc(-c3ccccc3)sc2cc1-c1cccs1`: the Ki was greater than 10 µM.

`Cc1ccc2ccc(-c3ncccn3)cc2n1` came in with a Ki greater than 20 µM.

`Cc1ccc2ccc(-c3cccc(C#N)c3)cc2n1`: the Ki is 0.11 µM.

On to `COc1ccnc(-c2ccc3ccc(C)nc3c2)n1`, for which the affinity, expressed as Ki, was 1.55 µM.

As for `COc1cccc(-c2ccc3sc(C)nc3c2)c1`, the IC50 was 43.1 µM.

`COc1cc(OC)nc(-c2ccc3ccc(C)nc3c2)n1`: the Ki worked out at 5.43 µM.
